This note sets out measurements from ChEMBL document CHEMBL2440001, “Design and synthesis of novel 3,5-bis-N-(aryl/heteroaryl) carbamoyl-4-aryl-1,4-dihydropyridines as small molecule BACE-1 inhibitors” (Bioorg Med Chem, 2013).

The target in assay [1] is T1, Beta-secretase 1 (Homo sapiens, UniProt P56817). Briefly: Inhibition of recombinant human BACE-1 using SEVNLDAEFK as substrate at 10 uM after 90 mins by FRET assay.
Assay [2] concerns the target T1, Beta-secretase 1. The assay is described as follows: Inhibition of recombinant human BACE-1 using SEVNLDAEFK as substrate at 50 uM after 90 mins by FRET assay.
Assay [3] is filed under the species Cavia porcellus. Briefly: Antagonist activity at calcium channel albino guinea pig ileal longitudinal smooth muscle assessed as inhibition of KCl-induced contraction. In short, it runs like this:
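Fasted guinea-pig ileal longitudinal smooth muscle, 2 cm segments under 0.5 g resting tension, contracted with 40 mM KCl. Compounds were added cumulatively, and relaxation was expressed as percent of control. IC30 (30% relaxation) was read graphically from the curves.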

For assay [4], the target named is T1, Beta-secretase 1. Briefly: Inhibition of recombinant human BACE-1 using SEVNLDAEFK as substrate after 90 mins by FRET assay.

Structures are written as SMILES. pIC50: −log10 of the molar value. Peptide text beside a SMILES is read from it. * marks the point of attachment. X1 = C[C@H](NC[C@H](C)N*)C(=O)N[C@@H](CCC(=O)O)C(=O)N[C@@H](Cc1ccccc1)C(=O)O

T1 sequence (P56817 whole entry): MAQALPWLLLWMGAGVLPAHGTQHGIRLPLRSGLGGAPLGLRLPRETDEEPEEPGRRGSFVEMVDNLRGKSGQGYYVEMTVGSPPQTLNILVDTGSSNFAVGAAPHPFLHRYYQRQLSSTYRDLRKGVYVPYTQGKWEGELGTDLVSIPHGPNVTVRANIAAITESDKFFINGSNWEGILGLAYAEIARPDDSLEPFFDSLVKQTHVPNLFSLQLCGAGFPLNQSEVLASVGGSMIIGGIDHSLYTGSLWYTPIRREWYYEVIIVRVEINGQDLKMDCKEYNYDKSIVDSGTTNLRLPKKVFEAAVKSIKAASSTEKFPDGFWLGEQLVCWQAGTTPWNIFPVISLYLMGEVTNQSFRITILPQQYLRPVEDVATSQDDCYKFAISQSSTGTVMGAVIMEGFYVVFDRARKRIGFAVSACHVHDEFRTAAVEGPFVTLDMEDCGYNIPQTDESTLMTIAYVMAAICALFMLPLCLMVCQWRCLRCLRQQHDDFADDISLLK

As for `CC1=C(C(=O)Nc2cc(C)on2)C(c2ccccc2[N+](=O)[O-])C(C(=O)Nc2cc(C)on2)=C(C)N1`, the inhibition (usually the percentage by which the read-out fell short of the control) amounted to 12.7% in assay [1] and 54% in assay [2].

Take `CC1=C(C(=O)Nc2cc(C)on2)C(c2cccc([N+](=O)[O-])c2)C(C(=O)Nc2cc(C)on2)=C(C)N1`: the inhibition in assay [1] was 11.6%.

Consider `CC1=C(C(=O)Nc2nccs2)C(c2ccc([N+](=O)[O-])cc2)C(C(=O)Nc2nccs2)=C(C)N1`, for which the inhibition amounted to 28.1% in assay [1] and 46.8% in assay [2].

For `CC1=C(C(=O)Nc2cc(C)on2)C(c2ccc([N+](=O)[O-])cc2)C(C(=O)Nc2cc(C)on2)=C(C)N1`, the inhibition stood at 23.5% in assay [1] and 43% in assay [2].

As for `CC1=C(C(=O)Nc2nc3ccccc3s2)C(c2ccc([N+](=O)[O-])cc2)C(C(=O)Nc2nc3ccccc3s2)=C(C)N1`, the values for the inhibition in assay [1] and in assay [2] were 49.8% and 90.8%, respectively.

`CC1=C(C(=O)Nc2nc(C)cs2)C(c2ccccc2[N+](=O)[O-])C(C(=O)Nc2nc(C)cs2)=C(C)N1`: in assay [3], the IC15 came to 1.82 µM. Further, the inhibition in assay [1] amounted to 69.4%; in assay [2], 95%. For the same compound, the pIC50 (usually −log10 of the IC50, conventionally taken in molar units) in assay [4] is 5.33.

Take `CC1=C(C(=O)Nc2nc(C)cs2)C(c2ccc([N+](=O)[O-])cc2)C(C(=O)Nc2nc(C)cs2)=C(C)N1`: the IC15 in assay [3] is 4.63 µM. Also, the inhibition in assay [1] worked out at 77.2%; in assay [2], 88%. Moreover, in assay [4], the pIC50 is 5.38.

Regarding `COC(=O)C1=C(C)NC(C)=C(C(=O)OC)C1c1ccccc1[N+](=O)[O-]`, in assay [3], the IC15 was found to be 0.00202 µM and the IC30 (in general, the point of the concentration-response curve where the effect stands at 30%) stood at 0.00927 µM.

Consider `CC(C)C[C@H](NC(=O)[C@H](CC(N)=O)NC(=O)[C@@H](NC(=O)[C@@H](N)CCC(=O)O)C(C)C)C(=O)N[C@@H](C)CN[C@@H](C)C(=O)N[C@@H](CCC(=O)O)C(=O)N[C@@H](Cc1ccccc1)C(=O)O` (H-EVNL-X1), for which the pIC50 in assay [4] was 8.52.

As to `COc1ccc(C2C(C(=O)Nc3nc(C)cs3)=C(C)NC(C)=C2C(=O)Nc2nc(C)cs2)cc1`, the figures for the inhibition in assay [1] and in assay [2] were 44.4% and 86.3%, respectively.

As for `CCOc1ccc2nc(NC(=O)C3=C(C)NC(C)=C(C(=O)Nc4nc5ccc(OCC)cc5s4)C3c3cccc([N+](=O)[O-])c3)sc2c1`, the inhibition came to 49.1% in assay [1] and 94% in assay [2].

For `CC1=C(C(=O)Nc2nc(C)cs2)C(c2cccc([N+](=O)[O-])c2)C(C(=O)Nc2nc(C)cs2)=C(C)N1`, the inhibition is 34.8% in assay [1] and 70.4% in assay [2].

As to `CC1=C(C(=O)Nc2cc(C)on2)C(c2ccc[nH]2)C(C(=O)Nc2cc(C)on2)=C(C)N1`, the inhibition was found to be 24.1% in assay [1] and 57.4% in assay [2].

With `CC1=C(C(=O)Nc2nc3ccccc3s2)C(c2ccccc2)C(C(=O)Nc2nc3ccccc3s2)=C(C)N1`, the inhibition in assay [1] amounted to 44.9%.

In the case of `CC1=C(C(=O)Nc2nc3ccccc3s2)C(c2cccc([N+](=O)[O-])c2)C(C(=O)Nc2nc3ccccc3s2)=C(C)N1`, the inhibition in assay [1] came out at 49.4%; in assay [2], 56.2%.

With `CC1=C(C(=O)Nc2nc(C)cs2)C(c2ccco2)C(C(=O)Nc2nc(C)cs2)=C(C)N1`, the IC15 in assay [3] was found to be 2.26 µM. In addition, the inhibition in assay [1] is 66.4%; in assay [2] it was 95.1%. In assay [4], the pIC50 was 5.17.

Regarding `CC1=C(C(=O)Nc2nc3ccccc3s2)C(c2ccccc2[N+](=O)[O-])C(C(=O)Nc2nc3ccccc3s2)=C(C)N1`, the IC15 in assay [3] was 6.47 ×10⁻⁷ M. For the same compound, the inhibition in assay [1] stood at 65.6%; in assay [2] it was 87.2%. For the same compound, the pIC50 in assay [4] is 5.37.
